Shown are actives, neighbours in structure and some others; about 1.4% of the full set was active somewhere.
HNF4A DNA FP – change in binding of human HNF4 alpha to DNA | activity change, % at 10 µM | AID 1224865 | P41235 | 0.3% of 360,000 active | HNF4a-FITC DNA binding, fluorescence polarization, 1 h; in the data active = activity change above about 30%, passing the limit was not always enough
TPT1 inh – inhibitors of Candida albicans tRNA 2'-phosphotransferase TPT1; recombinant caTPT1, FP RNA substrate dephosphorylation; inhibition, % at 5 µM; 0.81% of 300,000 active;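 active = inhibition above the mean of all tested compounds plus 3 SD, set per screening campaign, cut at about 24% in these data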;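 note: plate controls were DMSO alone for no effect and ferristatin control at 100 nM for full effect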
CSN inh – blocks human CSN-mediated cullin deneddylation | Q92905 | Purified CSN, SCF-Nedd8-OG deneddylation, fluorescence polarization | inhibition, % at 12.5 µM | 0.38% of 360,000 active | AID 651999;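 active = pattern-corrected inhibition above about 35%, with an unprinted fluorescence ratio check between 0.5 and 1.5, limit read from the data, passing the limit was not always enough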;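 note: 0% = enzyme with substrate and 100% = substrate without enzyme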
Target sequence (Q92905 whole entry, looked up, one chain of several): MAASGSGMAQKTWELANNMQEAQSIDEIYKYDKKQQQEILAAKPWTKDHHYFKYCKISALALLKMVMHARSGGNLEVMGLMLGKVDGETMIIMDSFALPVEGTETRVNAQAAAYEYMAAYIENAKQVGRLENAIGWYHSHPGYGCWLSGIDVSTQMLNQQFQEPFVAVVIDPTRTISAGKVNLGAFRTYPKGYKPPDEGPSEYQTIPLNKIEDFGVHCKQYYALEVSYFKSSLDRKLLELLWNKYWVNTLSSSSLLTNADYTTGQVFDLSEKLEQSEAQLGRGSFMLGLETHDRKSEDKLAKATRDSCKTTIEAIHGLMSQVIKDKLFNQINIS
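Assay system: HEK293T-derived human Csn5 enzyme; quantity: 0.24 nM enzyme; medium: Tris/NaCl/DTT buffer, pH 7.5; also added: substrate SCFSkp2-Nedd8OG, 10 nM; doses: 12.5 µM compound; schedule: 90 min reaction at room temperature; signal: FP; read-out: % inhibition of substrate cleavage by Csn5; benchmarks: substrate-only high control, full reaction low control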
IDE act – IDE (human) activation, cell-based. P14735. HEK cells, FAbeta-B cleavage, fluorescence polarization; 0% vehicle, 100% cell-free pure enzyme wells. activation, % at 5.96 µM. 0.073% of 340,000 active;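 active = activation above the mean of all tested compounds plus 3 SD, set per screening campaign, cut at about 17% in these data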
IDE inh – inhibitors of human insulin-degrading enzyme in cells; P14735; HEK cells, FAbetaB cleavage, fluorescence polarization; inhibition, % at 5.59 µM; 0.41% of 320,000 active;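 active = percent inhibition above the average of all tested compounds plus 3 SD, set per screening campaign, cut at about 16% in these data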;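 note: IDE supplied by intact live HEK cells; FP after avidin binding of uncleaved biotin substrate so inhibition keeps polarization high; 0% = DMSO wells and 100% = 60 µM reference IDE inhibitor Ii1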
caTPT1 confirm – TPT1 (C. albicans) inhibition, confirmation. 74% of 2,400 active. recombinant caTPT1, fluorescence polarization, RNase T1 coupled. inhibition, % at 5 µM. shares compounds with TPT1 inh;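 active = inhibition above the primary screen limit, the mean inhibition of all tested compounds plus 3 SD, cut at about 25% in these data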
RNase T1 counter – counter-screen for TPT1 inhibitors: inhibitors of Aspergillus oryzae RNase T1; 83% of 2,400 active; shares compounds with TPT1 inh; inhibition, % at 5 µM; RNase T1 cleavage, fluorescence polarization, 1536-well; AID 2153;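 active = inhibition above the solvent-only control well mean plus 3 SD, limit set per screening run, cut at about 23% in these data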;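 note: plate controls were DMSO wells with enzyme for no effect and wells without RNase T1 for full effect; inhibitors block cleavage so intact labeled substrate keeps polarization high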
Target sequence (P00651 whole entry, looked up): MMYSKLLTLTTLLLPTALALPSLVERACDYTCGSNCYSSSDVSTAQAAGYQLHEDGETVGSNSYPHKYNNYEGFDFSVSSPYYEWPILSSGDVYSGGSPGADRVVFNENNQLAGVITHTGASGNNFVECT
IDE cell inh cf – cellular human IDE inhibition, confirmation. HEK cells, FAbetaB cleavage, fluorescence polarization. inhibition, % at 5.59 µM. shares compounds with IDE inh. AID 435028. 51% of 1,200 active;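 active = mean inhibition across triplicate wells above the cutoff set by the earlier primary insulin-degrading enzyme screen, cut at about 16% in these data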;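 note: 0% = DMSO wells and 100% = 60 µM reference IDE inhibitor Ii1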
HEK cytotox – kills HEK cells in IDE inhibitor counter-screen | shares compounds with IDE inh | HEK293 cytotoxicity, ATP luminescence | inhibition, % at 5.59 µM | 28% of 1,200 active; in the data active = inhibition above about 22%;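 note: 0% = vehicle wells and 100% = reference cytotoxic drug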
An asterisk follows results filed as active; / = no result shown.

SMILES | HNF4A DNA FP | TPT1 inh | CSN inh | IDE act | IDE inh | caTPT1 confirm | RNase T1 counter | IDE cell inh cf | HEK cytotox
CCOc1ccccc1C(=O)Nc1nnc(COC)s1 | 0 | 1 | -3 | 4 | 3 | / | / | / | /
CCN(CC)c1ccc2cc(-c3nnc(-c4ccccc4)o3)c(=O)oc2c1 | -80 | 117* | -79 | -64 | 36* | 122* | 115* | 83* | 6
CSC1=NSC2=NC(=O)/C(=C\c3coc4ccccc4c3=O)C(=N)N12 | 48 | 62* | 55 | -63 | 43* | 61* | 65* | 46* | 6
OCC[C@@H]1C[C@H](O)[C@@H](O)[C@]2(OCc3ccc(CO)cc32)O1 | 4 | / | 5 | / | / | / | / | / | /
N#C/C(=C\c1ccc(N2CCCCC2)o1)C(=O)Nc1cccc(Br)c1 | 133 | 168* | 109 | -103 | 140* | 191* | 172* | 79* | 42*
O=C(Nc1ccc(F)cc1)C(c1ccnc2ccccc12)N1CCN(c2cccc(C(F)(F)F)n2)CC1 (stereo not drawn) | 4 | / | -3 | / | / | / | / | / | /
Cc1ccc(N(CC(=O)NC2CCCCC2)S(=O)(=O)c2cccs2)cc1 | 0 | 2 | 3 | 7 | 0 | / | / | / | /
COC(=O)C[C@H]1C=C[C@H](NC(=O)c2cccc(F)c2)[C@@H](CO)O1 | -1 | / | 1 | / | / | / | / | / | /
COc1cc(/C=C2\SC(=S)N(NS(=O)(=O)c3ccccc3)C2=O)ccc1O | 30 | 31* | 31 | -103 | 74* | 34* | 42* | 161* | 7
COC(=O)C1=CN(c2ccc3c(c2)OCO3)C(N)=C(C#N)C1c1ccc(-c2ccccc2)cc1 (stereo not drawn) | -1 | / | 4 | / | / | / | / | / | /
N=C1/C(=C\c2coc3ccccc3c2=O)C(=O)N=C2SC(c3ccncc3)=NN12 | 52 | 79* | 70 | -35 | 42* | 71* | 84* | 20* | 6
COc1ccc(/C=C(/C(=O)c2ccc(Cl)cc2Cl)n2cncn2)cc1 | -2 | 0 | 4 | 5 | 0 | / | / | / | /
CC(C)c1cn(CC[C@@H]2CC[C@@H](NC(=O)C3CCCCC3)[C@@H](CO)O2)nn1 | -2 | / | 1 | / | / | / | / | / | /
CCc1cc(Cn2nc(-c3ccccc3)cc2C(=O)NCc2cccc(Br)c2)on1 | -4 | / | -6 | 1 | 0 | / | / | / | /
C/C(=N/NC(=O)c1ccncc1)c1cc2ccc(O)cc2oc1=O | -89 | 60* | -79 | -17 | 21* | -11 | 9 | 26* | 7
COc1ccc(Cn2cc(CN3CC(N(C)C)CS3(=O)=O)nn2)cc1 (stereo not drawn) | -3 | / | -5 | / | / | / | / | / | /
CN1CCc2c(sc(NC(=O)c3ccc(S(=O)(=O)N4CCCCCC4)cc3)c2C(N)=O)C1 | 37 | 119* | 22 | -18 | 25* | 126* | 125* | 4 | 19
CCN1C(=O)[C@@H]2Cc3c([nH]c4ccccc34)C(c3ccc(OC)cc3)N2C1=S (stereo partly drawn) | 43* | 65* | 24 | -47 | 41* | 48* | 60* | 20* | 61*
CC1C/C(=C/c2cccn2C)C(=O)/C(=C/c2cccn2C)C1 (stereo not drawn) | 91 | 191* | -67 | -74 | 39* | 187* | 170* | 94* | 23*
Cc1nc(C(F)(F)F)c(C(=O)O)cc1-c1nc(-c2ccccc2)cs1 | 2 | 0 | 4 | 2 | -1 | / | / | / | /
CC(=O)Nc1ccc(S(=O)(=O)NCC2CCC(C(=O)N3CC(C)CC(C)C3)CC2)cc1 (stereo not drawn) | -1 | 1 | -2 | 1 | -1 | / | / | / | /
Oc1c(Cl)cc(Cl)cc1/C=C/c1ccc2cccc(O)c2n1 | 10 | 56* | 32 | -54 | 33* | 51* | 59* | 54* | 15
CCNc1sc(C(=O)c2cccs2)c(N)c1-c1nc2ccccc2s1 | 13 | 20 | 1 | -3 | -7 | / | / | / | /
Cc1ccc2c(=O)n3c(nc2c1)C(C)NC(=O)c1cccnc1-3 (stereo not drawn) | 3 | / | -3 | / | / | / | / | / | /
COc1ccc(N=Cc2oc3ccc4ccccc4c3c2O)cc1 | 35 | 114* | 23 | -27 | 18* | 71* | 75* | 29* | 5
SMILES | HNF4A DNA FP | TPT1 inh | CSN inh | IDE act | IDE inh | caTPT1 confirm | RNase T1 counter | IDE cell inh cf | HEK cytotox
CCN(CC)c1ccc(/C=C(/C#N)c2nc3ccccc3[nH]2)c(OC(C)C)c1 | 53 | 163* | -65 | -154 | 141* | 163* | 149* | 149* | 32*
O=C1/C(=C\c2cc([N+](=O)[O-])ccc2O)SC(=S)N1Cc1ccc(Cl)cc1 | 59 | 43* | -73 | -57 | 40* | 47* | 57* | 130* | 15
COc1ccc(/C=C2\N=C3CCCCCN3C2=O)cc1OC | 4 | -5 | 6 | 0 | 1 | / | / | / | /
CN1C(=O)c2cccc3c(Br)ccc(c23)C1=O | -1 | -5 | 5 | / | -1 | / | / | / | /
COc1ccc(C=C2NC(=S)NC2=O)cc1 | 2 | / | 4 | 0 | / | / | / | / | /
COc1cc(/C=C2/SC(=S)N(c3c(C)n(C)n(-c4ccccc4)c3=O)C2=O)ccc1O | 25 | 29* | 31 | -34 | 18* | 29* | 42* | 46* | 11
CC(C)CSC1=NSC2=NC(=O)/C(=C\c3coc4ccccc4c3=O)C(=N)N12 | 2 | 43* | -75 | -128 | 63* | 10 | 26* | 106* | 8
Nc1ccc(-c2nc3ccc(N)cc3[nH]2)cc1 | -1 | 0 | 5 | 3 | 1 | / | / | / | /
CCN(CC)c1ccc2c(c1)OC(N)=C(C#N)C2c1cccnc1 (stereo not drawn) | 78 | 71* | 71 | -28 | 49* | 57* | 64* | 31* | 70*
COc1cc(/C=C(\C#N)c2nc3ccccc3o2)ccc1O | 190 | 164* | 109 | -224 | 88* | 170* | 156* | 84* | 18
CC1=NN(c2ccccc2)C(=O)/C1=C/C=C/C=C/N(C)C | 190 | 124* | 104 | -13 | 18* | 94* | 102* | 11 | 27*
Cn1cnnc1SCC(=O)c1cc2ccccc2o1 | 5 | 4 | 4 | -2 | -2 | / | / | / | /
